Experimental findings from ChEMBL document CHEMBL1681762, “Application of plant allylpolyalkoxybenzenes in synthesis of antimitotic phenstatin analogues” (2011) are described below.

Common to all, as to type: functional
In assay [1] the test system is Paracentrotus lividus. In words: Antiproliferative activity against sea urchin embryo assessed as cleavage alteration after 10 to 15 mins fertilization 45 to 60 mins before first mitotic cycle completion. An outline of the steps:
(§1)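 Phenotypic in vivo assay on fertilized sea urchin eggs, scored for cleavage alteration or arrest. Reported value is the effective threshold concentration (EC), from duplicate measurements.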

Assay [2] has as its system Paracentrotus lividus. Description: tubulin-destabilizing activity in sea urchin embryo assessed as embryo spinning treated immediately 8 to 10 hrs after fertilization. The method in brief:
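Free-swimming sea urchin blastulae were treated and monitored for behavioural change. Reported value is the effective threshold concentration (EC), from duplicate measurements.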

For assay [3], the system named is Paracentrotus lividus. Description: Antiproliferative activity against sea urchin embryo assessed as cleavage arrest after 10 to 15 mins fertilization 45 to 60 mins before first mitotic cycle completion. The method in brief: as §1

In the case of `COc1ccc(/C=C\c2cc(OC)c(OC)c(OC)c2)cc1O` [COMBRETASTATIN A4], the results for the EC in the assay with Paracentrotus lividus [1], in the assay with Paracentrotus lividus [2] and in the assay with Paracentrotus lividus [3] were 0.002 µM, 0.05 µM and 0.01 µM, respectively.
The matching figures for `COc1ccc(C(=O)c2cc(OC)c(OC)c(OC)c2OC)cc1O`: 2 µM, over 5 µM and over 4 µM.
The matching figures for `COc1ccc(C(=O)c2cc3c(c(OC)c2OC)OCO3)cc1O`: 1 µM, over 5 µM and 4 µM.
The matching figures for `COc1ccc(C(=O)c2cc(OC)c3c(c2OC)OCO3)cc1O`: 2 µM, over 5 µM and over 4 µM.
With `COc1ccc(C(=O)c2cc(OC)c3c(c2)OCO3)cc1O`, the EC turned out to be 0.001 µM in the assay with Paracentrotus lividus [1], 0.1 µM in the assay with Paracentrotus lividus [2] and 0.01 µM with Paracentrotus lividus [3].
As to `COc1ccc(/C=C\c2cc(OC)c3c(c2)OCO3)cc1O` [Combretastatin A-2], the EC came out at 0.002 µM in the assay with Paracentrotus lividus [1], 0.05 µM in the assay with Paracentrotus lividus [2] and 0.01 µM in the assay on Paracentrotus lividus [3].
On to `COc1ccc(C(=O)c2ccc3c(c2)OCCO3)cc1`, for which the EC in the assay with Paracentrotus lividus [1] was 0.5 µM; in the assay on Paracentrotus lividus [2], over 5 µM; in the assay with Paracentrotus lividus [3], 1 µM.
The matching figures for `COc1ccc(C(=O)c2cc(OC)c(OC)c(OC)c2)cc1O` [PHENSTATIN]: 0.01 µM, 0.5 µM and 0.05 µM.
As for `COc1ccc(C(=O)c2ccc3c(c2)OCCO3)cc1O`, the results for the EC in the assay with Paracentrotus lividus [1], in the assay with Paracentrotus lividus [2] and in the assay with Paracentrotus lividus [3] were 0.1 µM, over 5 µM and 0.2 µM, respectively.
